# Assay outcomes deposited in PubChem BioAssay by several laboratories.
# Runt-SMMHC FRET = inhibitors of human RUNX1 Runt domain binding to CBFb-SMMHC; actives 0.74% (n = 220,000); Cerulean-Runt/Venus-CBFb-SMMHC FRET ratio 530/480, 1 h; inhibition, % at 20 µM; AID 1434; Q01196+Q13951;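 active means mean inhibition across duplicate retests at 20 µM reaching about 50%, limit read from the data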;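 further: 0% = DMSO wells and 100% = wells with excess untagged CBFb-SMMHC; inhibitors lower the FRET ratio by blocking Runt binding to CBFb-SMMHC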
# m-calpain inh = calpain II (pig) inhibition; actives 0.37% (n = 220,000); inhibition, % at 16 µM; purified calpain II, fluorogenic peptide substrate, 30 min;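 active means inhibition above about 50%, limit read from the data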
# FAS TE block = FAS thioesterase (human) inhibition; P49327; AID 602261; actives 0.67% (n = 360,000); recombinant FAS-TE, OMFH fluorogenic substrate, fluorescence endpoint; inhibition, % at 15 µM;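 active means compounds whose normalised, plate-corrected inhibition of enzyme fluorescence in the single-dose primary screen is 50% or more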;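 further: 0% = DMSO with enzyme and 100% = substrate without enzyme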
# RanGTP-Imp inh = inhibitors of RanGTP-importin-beta interaction, primary screen, biochemical, FRET, CFP-Ran, YFP-importin-beta, homogeneous | inhibition, % (concentration not given with the values) | actives 1.1% (n = 300,000) | AID 2216 | cell-free CFP-Ran/YFP-importin-beta FRET ratio;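 active means more than half of the replicate wells show a fall in the fluorescence ratio signal beyond about 16%, limit read from the data, passing the limit was not always enough; inconclusive means exactly half of the replicate wells pass the set limit; inactive means fewer than half of replicates pass the limit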;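 further: 0% = DMSO wells and 100% = Ran loaded with GDP instead of GTP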
# Runt-CBFb FRET = Runt domain-CBFb interaction inhibition; Q01196+Q13951; Cerulean-Runt/Venus-CBFb FRET ratio 530/480, 1 h; inhibition, % at 20 µM; actives 0.46% (n = 220,000); AID 1496;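 active means inhibition over about 50% at 20 µM in the single-dose screen, limit read from the data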;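 further: 0% = DMSO wells and 100% = excess unlabeled CBFb competitor control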
#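 Assay system: Cerulean-tagged RUNX1 Runt domain (FRET donor) fusion protein / Amount: 100 nM each of Venus-CBFb and Cerulean-Runt domain / Medium: Tris buffer pH 7.5 with salts and BSA / Also added: Venus-CBFb 100 nM / Schedule: 1 h complex formation plus 1 h compound treatment, room temperature / Signal: FRET fluorescence / Read-out: loss of energy transfer signal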
# * marks the source's active call; other numbers are inactive results; i = inactive; ? = inconclusive; / = no result given. This is a sample that favours compounds with a hit; in the whole collection about 2.1% have one here.
SMILES,Runt-SMMHC FRET,m-calpain inh,FAS TE block,RanGTP-Imp inh,Runt-CBFb FRET
Cc1ccc(N2CCN(CC(O)COc3ccc([N+](=O)[O-])cc3)CC2)cc1 (centres undefined),-3,27,15,-5,0
Cc1csc2c(=O)sc(NC(=O)c3cccs3)nc12,87*,-26,9,0,40
COc1ccc(/C=N/OCC(=O)Nc2ccc3c(c2)OCO3)c(OC)c1,6,56*,9,6,-1
Cc1ccsc1C1NC(=O)c2c(sc3c2CCN(C)C3)N1 (centres undefined),73*,-41,-10,132*,106*
Cc1onc(-c2ccccc2)c1C(=O)Nc1nnc(C(C)(C)C)s1,/,/,-3,-1,/
CCOC(=O)c1cc2c(=O)n3ccccc3nc2n(CC2CCCO2)c1=NC(C)=O (centres undefined),59*,/,-5,71*,42
O=C(O)CCC(=O)N1CCN(c2nc(-c3ccccc3)c3cc(Br)ccc3n2)CC1,/,/,-8,28*,/
Cc1cc(=O)oc2cc(NS(=O)(=O)c3ccc(F)cc3)ccc12,67*,-3,-4,3,25
COCCNC(=S)NCc1ccc2[nH]c3c(c2c1)CCCC3,-22,-13,-4,19*,-9
Cc1ccc(OCCOC(=O)c2sc(=S)n(C)c2C)cc1,3,21,58*,1,-1
COc1ccccc1NC(=O)c1ccc[n+]([O-])c1,/,/,-9,-3,/
CC(=O)N1c2ccccc2S(=O)(=O)c2c1ccc1ccccc21,/,/,25,/,/
Cc1c(Nc2c3c(c(C#N)c4nc5ccccc5n24)CCC3)c(=O)n(-c2ccccc2)n1C,12,-47,/,/,7
C/C(=N\Nc1nc2ccccc2c(=O)n1O)c1ccco1,/,/,-8,7,/
Cc1nc(N)c(C#N)c(-c2cccnc2)c1-c1ccccc1,/,/,0,-2,/
O=C(CSc1ccc([N+](=O)[O-])cc1)Nc1nnc(C2CC2)s1,/,/,-1,/,/
C=CCn1c(N)c(C(=O)Nc2ccc(C)c(C)c2)c2nc3ccccc3nc21,19,-78,12,5,3
Cc1cc(Cl)ccc1OCCCC(=O)N1CCN(S(=O)(=O)c2ccccc2)CC1,/,/,27,?,/
COc1ccc(-c2ccc(CCC(=O)O)n2CC(C)C)cc1,51*,-373,-7,2,27
N#CC1=C(N)Oc2cc(O)c(Cl)cc2C1c1cccnc1 (centres undefined),/,/,-5,52*,/
CCOC(=O)N1CCc2cc(OC)c(OC)c3c2c1cc1cc(OC)c(OC)cc13,/,/,20,/,/
CCN(CC)c1ccc(C(=C2C=CC(=[N+](CC)CC)C=C2)c2ccccc2)cc1,/,/,82*,/,/
Cc1ccc(C(=O)/C=C/c2cn(CN3CCN(C)CC3)c3ccccc23)cc1,-1,8,-5,72*,10
COC(=O)c1ccc(N2C(=O)C3CC(C)=C(C)CC3C2=O)cc1 (centres undefined),0,59*,1,-3,-1
COc1ccc(NC(=O)Nc2ccccn2)cc1OC,-4,0,-5,27*,-1
SMILES,Runt-SMMHC FRET,m-calpain inh,FAS TE block,RanGTP-Imp inh,Runt-CBFb FRET
CCOC(=O)C1=CN(CC2CCCO2)C=C(C(=O)OCC)C1c1ccccc1C(F)(F)F (centres undefined),91*,i,14,5,109*
COc1ccc(C=Nc2cccnc2N)cc1,/,/,-6,25*,/
CC(=O)C1=CCC(c2ccccc2)N(S(=O)(=O)c2cccc(C)c2)C1 (centres undefined),/,/,4,/,/
COc1ccccc1N(CC(=O)Nc1ccccc1C(F)(F)F)S(=O)(=O)c1cccs1,/,/,27,/,/
Cc1ccn2c(=O)nc(SCC(=O)NC3CCCCC3)nc2c1,/,/,-7,3,/
CC(=O)CSc1nc2c(c(=O)[nH]c(=O)n2C)n1CCCc1ccccc1,/,/,2,0,/
Cc1ccc(N2C(=O)Nc3ccccc3S2(=O)=O)cc1Cl,/,/,7,-2,/
Fc1ccc(N2C(=S)SC(=Nc3ccccc3)C2=Nc2ccccc2)cc1,/,/,21,/,/
O=C(COc1ccccc1F)NNC(=O)c1cccc(-n2cccc2)c1,/,/,0,?,/
N=C(N)N1CCc2ccccc2C1,1,16,/,0,-2
CC1(C)CC(=O)C2=C(C1)N(CCN1CCOCC1)C1=C(C(=O)CC(C)(C)C1)C2c1cccc(F)c1,78*,i,-3,130*,63*
COc1ccc(CNC(=O)c2cc3c(=O)n4ccccc4nc3n(Cc3cccnc3)c2=N)cc1,150*,-141,-8,72*,72*
COc1ccc(CNC(=O)COC(=O)c2cc(-c3ccc(Cl)s3)nc3ccccc23)cc1,-6,-434,24,17*,-2
Cc1ccn2c(=O)nc(SCC(=O)NC3CCCC3)nc2c1,/,/,-7,18*,/
N=c1c(S(=O)(=O)c2ccccc2)cc2c(=O)n3ccccc3nc2n1C1CCCC1,/,/,21,144*,/
COc1ccc(/C=N/Nc2cc(C)nc3ccc(OC)cc23)c(OC)c1,/,/,-5,20*,/
Cc1[nH]n(-c2ccccc2)c(=O)c1C=Nc1ccc(S(=O)(=O)N=C(N)N)cc1,-3,-17,-2,-1,-1
COc1cccc(NC(=O)CN(C)C(=O)c2ccc(S(=O)(=O)Nc3ccccc3F)cc2)c1,/,/,-7,/,/
CN(C(=O)c1ccc(NC(=O)C2CC=CCC2C(=O)O)cc1)c1ccccc1 (centres undefined),-2,-3,-7,25*,2
CN1CCN(c2nc3ccccc3nc2C(C#N)S(=O)(=O)c2ccccc2)CC1 (centres undefined),-4,-10,/,64*,42
N#C/C(=C\c1ccccc1Cl)C(=O)Nc1ccccn1,/,/,-4,44*,/
Cc1cc(C(C)(C)C)oc1C(=O)N(CC(=O)NC1CCCC1)Cc1ccccc1Cl,0,50*,19,-4,-3
O=C(CCC1CCCC1)Nc1ccc([N+](=O)[O-])cn1,0,9,12,2,-2
CCOc1ccc(S(=O)(=O)N2CCCCC2)c(C)c1C,-4,57*,8,4,-4
COc1ccc(-n2ncc(S(=O)(=O)c3ccccc3)c2-c2ccc(Cl)cc2)cc1,5,52*,29,-2,0
CCOC(=O)c1cc(-c2ccccc2)nc2nc(N(CC)CC)sc12,/,/,29,45*,/
Cc1ccnc(NC(=O)c2ccc(S(=O)(=O)c3ccccc3)cc2)c1,1,-7,6,-1,-6
CC(C)C(=O)Nc1ccc(NC(=S)NC(=O)c2ccccc2F)cc1,/,/,-1,3,/
